Assay outcomes: PubChem BioAssay, several laboratories
FXIa inh – factor XIa (human) inhibition; P03951; purified FXIa, Boc-Glu-Ala-Arg-AMC fluorogenic substrate; inhibition, % at 5 µM; hit rate 0.14% among 220,000; AID 798;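 active = inhibition of at least 40%; inactive = inhibition below 40%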;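 also: fluorescence of freed AMC excited at 355 nm; 0% = enzyme without compound and 100% = no enzyme blank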
Thrombin inh – inhibitors of human thrombin | P00734 | alpha-thrombin, Boc-VPR-AMC fluorogenic substrate cleavage | inhibition, % at 5 µM | hit rate 0.26% among 220,000;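 active = inhibition at or above 40%; inactive = inhibition below 40%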;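 also: 0% = enzyme with no compound and 100% = wells without enzyme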
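System: Human alpha-thrombin protein | Medium: pH 7.5 Tris (50 mM) with NaCl 150 mM, Tween 20 0.05% | Times: Enzyme reaction carried out at room temperature | Detection: AMC fluorescence, 355/460 nm | Evaluation: Percent inhibition scaled between no-compound controls and no-enzyme blanks | Benchmarks: Enzyme without compound as high, wells lacking enzyme as low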
Fh CTSL1 inh – blocks F. hepatica cathepsin L1 in PFM18AAP counter-screen; recombinant F. hepatica cathepsin L1, Z-Leu-Arg-MCA fluorescence; inhibition, % at 5.96 µM; hit rate 0.49% among 300,000;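 active = inhibition above the mean of all tested compounds plus 3 SD, set per screening campaign, cut at about 17% in these data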;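 also: 0% = plate median of test compound wells and 100% = 1 µM Z-Phe-Ala-diazomethylketone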
hK5 inh – inhibitors of human kallikrein 5. Q9Y337. recombinant hK5, fluorogenic AMC substrate cleavage. inhibition, % at 5 µM. hit rate 0.59% among 210,000;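 active = inhibition of 40% or more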;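 also: 0% = enzyme controls without compound and 100% = no-enzyme blanks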
Rce1 inh – yeast Ras-converting enzyme inhibition; Q03530; yeast membranes, quenched prenylated peptide cleavage fluorescence; calls only; hit rate 0.27% among 290,000;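 active = fall in fluorescence gain of 50% or more versus controls, with final raw signal at or below 3038400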;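 also: plate controls were neutral control wells for no effect and wells lacking membranes for full effect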
FXIIa inh – blocks human coagulation factor XIIa protease activity | purified FXIIa, Boc-QGR-AMC fluorogenic substrate, 2 h | AID 800 | P00748 | inhibition, % at 5 µM | hit rate 0.3% among 220,000; in the data active = inhibition above about 40%;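 also: 0% = enzyme with no compound and 100% = blank without enzyme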
Target sequence (P00748 20-372 limits assumed): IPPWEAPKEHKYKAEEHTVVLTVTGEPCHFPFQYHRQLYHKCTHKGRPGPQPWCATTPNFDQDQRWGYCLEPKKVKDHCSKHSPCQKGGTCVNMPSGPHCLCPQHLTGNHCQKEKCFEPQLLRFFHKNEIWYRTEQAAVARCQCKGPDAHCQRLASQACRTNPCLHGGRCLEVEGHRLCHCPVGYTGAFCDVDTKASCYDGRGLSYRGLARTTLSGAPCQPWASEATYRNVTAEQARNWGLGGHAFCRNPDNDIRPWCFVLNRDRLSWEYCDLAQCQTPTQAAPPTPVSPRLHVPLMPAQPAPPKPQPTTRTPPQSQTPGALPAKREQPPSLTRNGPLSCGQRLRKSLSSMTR
Target sequence (P00748 373-615 limits assumed): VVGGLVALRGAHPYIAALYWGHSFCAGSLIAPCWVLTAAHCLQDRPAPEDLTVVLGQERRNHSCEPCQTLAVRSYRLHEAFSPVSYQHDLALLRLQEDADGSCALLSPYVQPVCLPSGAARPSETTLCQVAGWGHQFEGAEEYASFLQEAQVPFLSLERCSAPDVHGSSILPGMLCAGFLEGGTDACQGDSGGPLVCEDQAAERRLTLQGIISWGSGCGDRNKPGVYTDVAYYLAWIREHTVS
* marks the source's active call; other numbers are inactive results; i = inactive; · = not tested or not shown; + = active, no number. Most compounds without a hit are left out; they make up all but 1.4% or so of the library.

SMILES	FXIa inh	Thrombin inh	Fh CTSL1 inh	hK5 inh	Rce1 inh	FXIIa inh
Cc1cc(C)n2cc(CSc3ncccc3C(=O)O)nc2n1	-8.6	-3.1	6.4	-1.6	+	-5.7
O=C(COc1ncnc2ccccc12)Nc1cc([N+](=O)[O-])ccc1F	-1.0	-11.6	-0.6	12.9	i	-2.8
O=C(NCc1ccccc1Cl)c1nnc(CS(=O)(=O)c2ccccc2)o1	·	·	-0.9	·	i	·
CC(NC(=O)CN1C(=O)c2ccccc2C1=O)c1ccccc1 (stereo unspecified)	·	·	-2.4	·	i	·
COc1ccc(OCc2cc(-c3ccc(Cl)cc3)no2)cc1	-4.3	-8.1	0.9	-3.2	i	-0.2
COc1ccc([N+](=O)[O-])cc1NC(=O)C1CCCCC1C(=O)O (stereo unspecified)	9.0	1.0	1.8	-7.1	i	10.6
CC1(C)CC(=O)C(C=Nc2ccccc2C(=O)O)=C(O)C1	0.9	0.3	0.9	12.5	i	13.0
COc1ccc(-c2ccc([C@H]3[C@@H]4C=CCC[C@@]4(C)C(=O)N3Cc3ccccc3)c(F)c2)cc1	-0.4	-4.0	1.9	1.4	i	2.7
CC1(C)CC(=O)C(C=Nc2ccccc2Sc2ccccc2)=C(O)C1	0.6	8.3	4.2	43.8*	i	1.7
CCCc1[nH]n(-c2ccc(F)cc2)c(=O)c1C=Nc1ccc(C)cc1	-5.0	-2.2	2.5	-5.1	i	1.7
O=C1CCC(=O)N1CCC(c1ccc(F)cc1)c1ccco1 (stereo unspecified)	-4.9	1.4	2.1	-12.8	i	17.3
COc1ccccc1N1CCN(c2ncc(C(=O)N3CCN(c4cccc(Cl)c4)CC3)c3ccccc23)CC1	-5.8	0.3	-3.1	-13.0	+	6.4
Cc1onc(-c2c(F)cccc2Cl)c1-c1nnc(-c2ccc(C(F)(F)F)cc2)o1	33.0	18.2	0.2	33.0	i	57.4*
CC(C(=O)Nc1nccs1)c1ccc([N+](=O)[O-])cc1 (stereo unspecified)	-1.5	-0.6	3.5	-6.1	i	3.4
O=C(NCC1CCCO1)C(c1cccnc1)N(C(=O)Cc1cccs1)c1ccccc1 (stereo unspecified)	-2.6	2.4	2.2	40.6*	i	7.1
O=C(C1CCCN(Cc2ccc(Cl)cc2)C1)N1CCCCC1 (stereo unspecified)	·	·	-1.7	·	i	·
COC(=O)CSc1cc([N+](=O)[O-])ccc1NC(=O)OC	-4.4	4.2	18.6*	-8.0	i	2.7
Cc1ccccc1OCC(=O)Nc1sc(C(=O)Nc2cccc(C)c2C)c(C)c1C#N	-0.9	5.2	3.4	45.4*	i	12.8
O=C1NC(NS(=O)(=O)c2ccc(Cl)cc2)(C(F)(F)F)C(=O)N1Cc1cccnc1 (stereo unspecified)	13.0	2.2	-1.5	-1.8	i	15.3
Cc1ccc(S(=O)(=O)Nc2cccnc2Oc2ccc(Cl)cc2)cc1	16.7	46.7*	0.7	27.7	i	44.3*
CC1CCN(c2ccccc2NC(=O)c2ccc(F)cc2)CC1	2.0	2.8	17.8*	1.7	i	18.0
Cn1cccc1C(=O)Nc1nc(-c2ccccn2)cs1	46.8*	10.1	1.6	-5.7	i	-8.8
CCn1c(C)nc2cc(C(=O)NNC(=S)Nc3ccccc3OC)ccc21	2.1	5.3	5.7	-11.0	i	6.2
CSc1nc2cc3c(cc2n1C(=O)c1ccc(C)cc1)OCCO3	67.4*	87.7*	1.1	25.6	·	14.8
Cc1noc(C)c1COc1ccc(C(=O)OCC(=O)Nc2c(C)n(C)n(-c3ccccc3)c2=O)cc1	-2.3	3.2	-1.1	3.2	i	8.0
SMILES	FXIa inh	Thrombin inh	Fh CTSL1 inh	hK5 inh	Rce1 inh	FXIIa inh
CC(C)CC(NC(=O)c1ccc(Cl)cc1)C(=O)OCC(=O)c1ccc2c(c1)NC(=O)CO2 (stereo unspecified)	-6.8	2.8	24.6*	-3.9	i	8.2
CCOC(=O)CSC1=NC(=O)/C(=C\c2ccc(OC(C)=O)cc2)S1	13.4	19.9	-16.2	52.6*	i	17.1
COC(=O)c1ccc(CS(=O)(=O)c2ccc(F)cc2)o1	·	·	-3.1	·	i	·
CCN(CC)C(=O)CC(c1ccccc1)c1ccco1 (stereo unspecified)	3.2	2.4	35.5*	0.1	i	14.5
COc1ccc(C(=O)/C=C/Sc2nc3ccccc3o2)cc1	3.1	-4.5	4.1	-8.3	i	6.2
O=C(O)CCCC[C@@H]1SC[C@@H]2NC(=O)N[C@@H]21	·	·	-0.7	·	+	·
Cc1cc(C)n(CCC(=O)N/N=C/c2ccc(Br)c([N+](=O)[O-])c2)n1	0.6	-4.6	-1.9	-0.7	i	6.6
COC(=O)c1c(NC(=O)COC(=O)Cn2cnc3ccccc32)sc(C)c1C	43.6*	11.9	2.0	37.3	i	15.0
